Data published in ChEMBL document CHEMBL3525912, “Sulfation of 4-hydroxy toremifene: individual variability, isoform specificity, and contribution to toremifene pharmacogenomics” (Drug Metab Dispos, 2012).
Each block holds one compound with its values, some of them ahead of it.

What was measured:
[1] = Retention time of the compound; assay type: physicochemical
Procedure, shortened: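 Symmetry C18 column (4.6 × 150 mm) run at 1.0 mL/min. Gradient: 2 mM TBAHS with 30% acetonitrile for 35 min, 45% acetonitrile for 15 min, then 30% for 20 min. 100 µl injection, flow scintillation detection.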

[2] = test system: Liver cytosol; test: Drug metabolism in human liver cytosol assessed as 4-(4-chloro-1-(4-(2-(dimethylamino)ethoxy)phenyl)-2-phenylbut-1-enyl)phenyl hydrogen sulfate formation after 15 mins by Michaelis-Menten equation in presence of 20 uM PAPS; assay type: ADME; conditions: 0.25 h, read-out: Km(app)
Procedure, shortened: (§1)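 Human liver cytosol (protein by Bradford) incubated with 4-OH-TOR (0.1–30 µM for kinetics), 20 µM [35S]PAPS, 50 mM potassium phosphate pH 6.2, final DMSO <0.1%, 15 min at 37 °C. Stopped with acetonitrile:acetic acid (96:4). Sulfate measured by radio-HPLC, background taken from a substrate-free vehicle control. Triplicate incubations.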

[3] = test system: Liver cytosol; test: Drug metabolism in human liver cytosol assessed as 4-(4-chloro-1-(4-(2-(dimethylamino)ethoxy)phenyl)-2-phenylbut-1-enyl)phenyl hydrogen sulfate formation measured per mg of protein after 15 mins by Michaelis-Menten equation in presence of 20 uM PAPS; assay type: ADME; conditions: 0.25 h; procedure, shortened: as §1
[4] = test system: Liver cytosol; test: Drug metabolism in human liver cytosol assessed as 4-(4-chloro-1-(4-(2-(dimethylamino)ethoxy)phenyl)-2-phenylbut-1-enyl)phenyl hydrogen sulfate formation measured per mg of protein treated with 0.1 to 30 after 15 mins by HPLC analysis; assay type: ADME, tissue-based; conditions: 0.25 h; procedure, shortened: as §1
[5] = test system: Liver cytosol; test: Drug metabolism in human liver cytosol assessed as 4-(4-chloro-1-(4-(2-(dimethylamino)ethoxy)phenyl)-2-phenylbut-1-enyl)phenyl hydrogen sulfate formation after 15 mins by HPLC analysis in presence of 20 uM PAPS and 0.1 to 10 uM SULT1A1 inhibitor DCNP; assay type: ADME; conditions: 0.25 h
Procedure, shortened: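 Pooled human liver cytosol sulfating 4-OH-TOR with 20 µM PAPS, pH 6.2, plus 0.1–10 µM (final) ethanol-dissolved inhibitor. After 15 min the reaction was stopped with acetonitrile:acetic acid (96:4) and sulfate quantified by radio-HPLC. IC50 calculated. Three separate determinations.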

[6] = Drug metabolism in human liver cytosol assessed as SULT1A1*1/2 single nucleotide polymorphism-mediated 4-(4-chloro-1-(4-(2-(dimethylamino)ethoxy)phenyl)-2-phenylbut-1-enyl)phenyl hydrogen sulfate formation by HPLC analysis; assay type: ADME, tissue-based
Procedure, shortened: (§2)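 Liver cytosols from individual donors (100 µg protein) with 100 µM 4-OH-TOR, 20 µM [35S]PAPS, 50 mM potassium phosphate pH 6.2, 15 min at 37 °C. Sulfate measured by C18 radio-HPLC. SULT1A1 copy number by TaqMan qPCR against RNaseP, quadruplicate samples. Genotype–activity relation analysed by ANOVA. Triplicate incubations.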

[7] = Drug metabolism in human liver cytosol assessed as SULT1A1 copy number-1-mediated 4-(4-chloro-1-(4-(2-(dimethylamino)ethoxy)phenyl)-2-phenylbut-1-enyl)phenyl hydrogen sulfate formation by HPLC analysis; assay type: ADME, tissue-based; procedure, shortened: as §2
[8] = Drug metabolism in human liver cytosol assessed as SULT1A1 copy number-2-mediated 4-(4-chloro-1-(4-(2-(dimethylamino)ethoxy)phenyl)-2-phenylbut-1-enyl)phenyl hydrogen sulfate formation by HPLC analysis; assay type: ADME, tissue-based; procedure, shortened: as §2
[9] = Drug metabolism in human liver cytosol assessed as SULT1A1 copy number-3-mediated 4-(4-chloro-1-(4-(2-(dimethylamino)ethoxy)phenyl)-2-phenylbut-1-enyl)phenyl hydrogen sulfate formation by HPLC analysis; assay type: ADME, tissue-based; procedure, shortened: as §2
[10] = Drug metabolism in human liver cytosol assessed as SULT1A1 3'UTR ACG/ACG copy number-2 -mediated 4-(4-chloro-1-(4-(2-(dimethylamino)ethoxy)phenyl)-2-phenylbut-1-enyl)phenyl hydrogen sulfate formation by HPLC analysis; assay type: ADME, tissue-based; procedure, shortened: as §2
[11] = Drug metabolism in human liver cytosol assessed as SULT1A1 3'UTR ACG/GTA copy number-2-mediated 4-(4-chloro-1-(4-(2-(dimethylamino)ethoxy)phenyl)-2-phenylbut-1-enyl)phenyl hydrogen sulfate formation by HPLC analysis; assay type: ADME, tissue-based; procedure, shortened: as §2
[12] = Drug metabolism in human liver cytosol assessed as SULT1A1 3'UTR GTA/GTA copy number-2-mediated 4-(4-chloro-1-(4-(2-(dimethylamino)ethoxy)phenyl)-2-phenylbut-1-enyl)phenyl hydrogen sulfate formation by HPLC analysis; assay type: ADME, tissue-based; procedure, shortened: as §2
[13] = Drug metabolism in human liver cytosol assessed as SULT1A1 3'UTR ACG/ACG copy number-3-mediated 4-(4-chloro-1-(4-(2-(dimethylamino)ethoxy)phenyl)-2-phenylbut-1-enyl)phenyl hydrogen sulfate formation by HPLC analysis; assay type: ADME, tissue-based; procedure, shortened: as §2
[14] = Drug metabolism in human liver cytosol assessed as SULT1A1 3'UTR ACG/GTA copy number-3-mediated 4-(4-chloro-1-(4-(2-(dimethylamino)ethoxy)phenyl)-2-phenylbut-1-enyl)phenyl hydrogen sulfate formation by HPLC analysis; assay type: ADME, tissue-based; procedure, shortened: as §2
[15] = Drug level in human liver cytosol assessed as SULT1A1 3'UTR ACG/ACG copy number-2-mediated compound formation treated with 4-OH-toremifene by HPLC analysis; assay type: ADME, tissue-based; procedure, shortened: as §2
[16] = Drug level in human liver cytosol assessed as SULT1A1 3'UTR ACG/GTA copy number-2-mediated compound formation treated with 4-OH-toremifene by HPLC analysis; assay type: ADME, tissue-based; procedure, shortened: as §2
[17] = Drug level in human liver cytosol assessed as SULT1A1 3'UTR GTA/GTA copy number-2-mediated compound formation treated with 4-OH-toremifene by HPLC analysis; assay type: ADME, tissue-based; procedure, shortened: as §2
[18] = Drug level in human liver cytosol assessed as SULT1A1 3'UTR ACG/ACG copy number-3-mediated compound formation treated with 4-OH-toremifene by HPLC analysis; assay type: ADME, tissue-based; procedure, shortened: as §2
[19] = Drug level in human liver cytosol assessed as SULT1A1 3'UTR ACG/GTA copy number-3-mediated compound formation treated with 4-OH-toremifene by HPLC analysis; assay type: ADME, tissue-based; procedure, shortened: as §2
[20] = Drug level in human liver cytosol assessed as SULT1A1*1/2 single nucleotide polymorphism-mediated compound formation treated with 4-OH-TOR by HPLC analysis; assay type: ADME, tissue-based; procedure, shortened: as §2
[21] = Drug level in human liver cytosol assessed as SULT1A1 copy number-1-mediated compound formation treated with 4-OH-TOR by HPLC analysis; assay type: ADME, tissue-based; procedure, shortened: as §2
[22] = Drug level in human liver cytosol assessed as SULT1A1 copy number-2--mediated compound formation treated with 4-OH-TOR by HPLC analysis; assay type: ADME, tissue-based; procedure, shortened: as §2
[23] = Drug level in human liver cytosol assessed as SULT1A1 copy number-3--mediated compound formation treated with 4-OH-TOR by HPLC analysis; assay type: ADME, tissue-based; procedure, shortened: as §2

Retention_time [1]: 45.2 min
Km [2]: 3.5 µM
Vmax [3]: 1.4 nmol/min/mg
Drug metabolism [4]: 0.0003 nmol/min
Drug metabolism [5]: metabolite_not_detected
Drug metabolism [6]: metabolite_detected
Drug metabolism [7]: metabolite_detected
Drug metabolism [8]: metabolite_detected
Drug metabolism [9]: metabolite_detected
Drug metabolism [10]: metabolite_detected
Drug metabolism [11]: metabolite_detected
Drug metabolism [12]: metabolite_detected
Drug metabolism [13]: metabolite_detected
Drug metabolism [14]: metabolite_detected
Compound: CN(C)CCOc1ccc(/C(=C(/CCCl)c2ccccc2)c2ccc(O)cc2)cc1 [4-HYDROXYTORMIFENE]

Drug metabolism [15]: metabolite_detected
Drug metabolism [16]: metabolite_detected
Drug metabolism [17]: metabolite_detected
Drug metabolism [18]: metabolite_detected
Drug metabolism [19]: metabolite_detected
Retention_time [1]: 12.1 min
Drug metabolism [20]: metabolite_detected
Drug metabolism [21]: metabolite_detected
Drug metabolism [22]: metabolite_detected
Drug metabolism [23]: metabolite_detected
Compound: CN(C)CCOc1ccc(/C(=C(/CCCl)c2ccccc2)c2ccc(OS(=O)(=O)O)cc2)cc1
